# Assay results from PMC2804034 (Journal of medicinal chemistry, 2010).
# Columns and labels:
# [1] = system: Trypanosoma brucei brucei strain 221; assay: Trypanosoma brucei brucei assay; type: cell-based; settings: for MIC50: Trypanosoma brucei, 48 h, read-out: Tbb MIC50; for trypanocidal activity against T. brucei: up to 100 μM
# [2] = system: Y strain T. cruzi trypomastigotes; assay: Trypanosoma cruzi assay in infected J774 macrophages; type: cell-based; settings: for activity against T. cruzi: 27 days treatment; for effect against the T. cruzi parasite in cell culture: infected macrophages
# J774 macrophages = assay: Compound toxicity for host macrophages in the T. cruzi assay; type: cell-based; settings: 5 μM
# cruzain = cruzain (Trypanosoma cruzi, UniProt P25779); assay: Cruzain enzymatic assay in 96-well plate format; type: biochemical; settings: secondary assays performed at UCSF
# Method in brief: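 Recombinant cruzain (4 nM final) in 100 mM sodium acetate pH 5.5, 5 mM DTT, 0.001% Triton X-100, preincubated 5 min at room temperature with test compound in DMSO. Reaction started with Z-Phe-Arg-AMC (10 μM). AMC release was followed as the rate of fluorescence increase (ex 355, em 460 nm). DMSO-only wells served as uninhibited control. IC50 was obtained by curve fitting.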
# cruzain, sequence (P25779 123-337 limits assumed): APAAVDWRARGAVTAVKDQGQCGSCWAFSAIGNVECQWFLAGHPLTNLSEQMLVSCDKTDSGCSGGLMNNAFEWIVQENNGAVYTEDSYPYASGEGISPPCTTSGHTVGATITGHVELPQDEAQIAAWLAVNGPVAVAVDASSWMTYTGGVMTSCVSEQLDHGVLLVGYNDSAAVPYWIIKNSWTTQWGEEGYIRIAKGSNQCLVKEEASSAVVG
MIC50 [1],SMILES,effect against the T. cruzi parasite in cell culture [2],further results
25 µM,N#Cc1nc(Nc2cccc(C(F)(F)F)c2)nc(NC2CCCC2)n1 [Compound 28],,activity against T. cruzi ([2]; 5 μM): inactive
25 µM,"CCn1cnc2c(Nc3cccc(Cl)c3)nc(C#N)nc21 [Compound 35, 6-(3-chlorophenylamino)-9-ethyl-9H-purine-2-carbonitrile]",no effect,activity against T. cruzi ([2]; 10 μM): inactive
,"CN1CCN(C(=O)N[C@@H](Cc2ccccc2)C(=O)N[C@H](/C=C/S(=O)(=O)c2ccccc2)CCc2ccccc2)CC1 [Compound K777, reference compound]",,activity against T. cruzi ([2]; 10 μM): cured cell infection
100 µM,N#Cc1nc(Nc2cccc(F)c2)nc(NC2CCCC2)n1 [Compound 21],,
25 µM,Cc1cccc(Nc2nc(C#N)nc(NC3CCCC3)n2)c1 [Compound 25],no effect,activity against T. cruzi ([2]; 5 μM): inactive
> 100 µM,N#Cc1nc(Nc2ccc(F)cc2)nc(NC2CCCC2)n1 [Compound 24],,
6 µM,N#Cc1nc(Nc2cccc(Br)c2)nc(NC2CCCC2)n1 [Compound 23],no effect,toxicity against macrophages (J774 macrophages): toxic
25 µM,"CCn1cnc2c(Nc3cc(F)cc(F)c3)nc(C#N)nc21 [Compound 32, 6-(3,5-difluorophenylamino)-9-ethyl-9H-purine-2-carbonitrile]",no effect,activity against T. cruzi ([2]; 10 μM): inactive
100 µM,N#Cc1nc(Nc2cccc([N+](=O)[O-])c2)nc(NC2CCCC2)n1 [Compound 20],,
25 µM,N#Cc1nc(Nc2cc(Cl)cc(Cl)c2)nc(NC2CCCC2)n1 [Compound 30],,activity against T. cruzi ([2]; 5 μM): inactive
> 100 µM,CCOc1nc(C#N)nc(N2CCCCC2)n1 [Compound 3],,IC50 values (in words) (cruzain): mid-nanomolar; trypanocidal activity against T. brucei [1]: no trypanocidal activity
25 µM,N#Cc1nc(Nc2cccc(-c3ccccc3)c2)nc(NC2CCCC2)n1 [Compound 27],,activity against T. cruzi ([2]; 5 μM): inactive
6 µM,N#Cc1nc(Nc2cccc(Cl)c2)nc(NC2CCCC2)n1 [Compound 22],no effect,activity against T. cruzi ([2]; 5 μM): inactive
100 µM,N#Cc1nc(Nc2cccc(Cl)c2)c2ncn(C3CCCC3)c2n1 [Compound 36],no effect,activity against T. cruzi ([2]; 10 μM): inactive
6 µM,N#Cc1nc(NCC(F)F)nc(Nc2cc(F)cc(F)c2)n1 [Compound 31],,
> 100 µM,N#Cc1nc(N)nc(N(c2ccccc2)c2ccccc2)n1 [Compound 4],,IC50 values (in words) (cruzain): mid-nanomolar; trypanocidal activity against T. brucei [1]: no trypanocidal activity
> 100 µM,N#Cc1nc(Nc2ccc(Br)cc2)nc(NC2CCCC2)n1 [Compound 26],,
6 µM,"N#Cc1nc(Nc2cc(F)cc(F)c2)nc(NC2CCCC2)n1 [Compound 29, 4-(cyclopentylamino)-6-(3,5-difluorophenylamino)-1,3,5-triazine-2-carbonitrile]",,toxicity against macrophages (J774 macrophages): toxic
